Measured values of several laboratories.
Each line is one published result; the experiments were not run side by side.
rep methyltransferase: Replicase polyprotein 1ab, methyltransferase (rep, Severe acute respiratory syndrome coronavirus 2, UniProt P0DTD1)
rep main protease: Replicase polyprotein 1ab, main protease (rep, Severe acute respiratory syndrome coronavirus 2, UniProt P0DTD1)

SMILES	target	assay	endpoint	value
CCOc1nc2cccc(C(=O)OC(C)OC(=O)OC3CCCCC3)c2n1Cc1ccc(-c2ccccc2-c2nnn[nH]2)cc1 (stereo not drawn)	rep methyltransferase	enzyme activity, inhibitor	IC50	41.6 µM
COc1cc(CC2NCCc3cc(O)c(O)cc32)cc(OC)c1OC (stereo not drawn)	rep main protease	enzyme activity, inhibitor	IC50	> 20 µM
CC(=O)N1CCN(C(=S)c2ccc(Cl)cc2)CC1	rep methyltransferase	enzyme activity, inhibitor	IC50	181 µM
O=c1oc2cc(O)ccc2c2ccccc12	rep main protease	binding, SPR	Kd	52.7 µM
COc1ccc(N(Cc2cc(Cl)cs2)C(=O)Cc2cncc3ccccc23)cc1	rep main protease	binding, MST	Kd	1.5 µM
O=[N+]([O-])c1ccc(Sc2cccc[n+]2[O-])c2nonc12	rep main protease	enzyme activity, inhibitor	IC50	0.1 µM
COc1ccc(-c2csc(C3=C(O)CN(/N=C/c4c[nH]c5ccccc45)C3=N)n2)cc1	rep methyltransferase	enzyme activity, inhibitor	IC50	42.9 µM
CSc1ccc(C(=O)c2[nH]c(=O)[nH]c2C)cc1	rep main protease	enzyme activity, inhibitor	IC50	> 20 µM
CSc1ccc(N(Cc2cc(Cl)cs2)C(=O)Cc2cncc3ccccc23)cc1	rep main protease	binding, MST	Kd	1.4 µM
